This passage reports Relative affinity and ED50 results from ChEMBL document CHEMBL1135734, “Side-chain lactam-bridge conformational constraints differentiate the activities of salmon and human calcitonins and reveal a new design concept for potent calcitonin analogues” (J Med Chem, 2002).

Experiment [1] has as its target T1, Calcitonin receptor (Rattus norvegicus) (UniProt P32214).
T1 sequence (whole entry): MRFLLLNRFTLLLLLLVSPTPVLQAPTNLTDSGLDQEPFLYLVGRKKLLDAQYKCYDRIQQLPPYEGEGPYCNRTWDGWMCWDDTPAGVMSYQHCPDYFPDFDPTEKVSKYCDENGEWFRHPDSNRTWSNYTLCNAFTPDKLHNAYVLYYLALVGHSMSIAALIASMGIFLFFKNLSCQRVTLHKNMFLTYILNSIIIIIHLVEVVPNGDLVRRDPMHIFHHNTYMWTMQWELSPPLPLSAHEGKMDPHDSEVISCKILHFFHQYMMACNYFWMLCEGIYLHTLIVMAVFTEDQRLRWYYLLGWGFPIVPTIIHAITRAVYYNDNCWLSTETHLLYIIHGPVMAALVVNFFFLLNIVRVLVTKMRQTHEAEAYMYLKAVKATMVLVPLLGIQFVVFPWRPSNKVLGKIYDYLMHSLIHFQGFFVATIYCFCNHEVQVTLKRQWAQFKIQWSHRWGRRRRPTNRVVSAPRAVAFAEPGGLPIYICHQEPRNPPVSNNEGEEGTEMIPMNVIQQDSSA
In words: Affinity for calcitonin receptor of rat brain relative to [125I]-salmon calcitonin. An outline of the steps:
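Male Sprague–Dawley rat (250–350 g) brain membranes (~0.63 mg protein/tube) were shaken on ice for 30 min with 10 pM final [125I-Tyr22]sCT and competitor in 50 mM Tris-HCl pH 7.4 with 34 μM bacitracin. Tubes were centrifuged and the pellets washed, SDS-solubilized and scintillation counted. Nonspecific binding was taken with 1 μM sCT. IC50 came from probit analysis, and relative affinity set sCT = 100%.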

The target of experiment [2] is T2, Calcitonin receptor (Homo sapiens) (UniProt P30988).
T2 sequence (whole entry): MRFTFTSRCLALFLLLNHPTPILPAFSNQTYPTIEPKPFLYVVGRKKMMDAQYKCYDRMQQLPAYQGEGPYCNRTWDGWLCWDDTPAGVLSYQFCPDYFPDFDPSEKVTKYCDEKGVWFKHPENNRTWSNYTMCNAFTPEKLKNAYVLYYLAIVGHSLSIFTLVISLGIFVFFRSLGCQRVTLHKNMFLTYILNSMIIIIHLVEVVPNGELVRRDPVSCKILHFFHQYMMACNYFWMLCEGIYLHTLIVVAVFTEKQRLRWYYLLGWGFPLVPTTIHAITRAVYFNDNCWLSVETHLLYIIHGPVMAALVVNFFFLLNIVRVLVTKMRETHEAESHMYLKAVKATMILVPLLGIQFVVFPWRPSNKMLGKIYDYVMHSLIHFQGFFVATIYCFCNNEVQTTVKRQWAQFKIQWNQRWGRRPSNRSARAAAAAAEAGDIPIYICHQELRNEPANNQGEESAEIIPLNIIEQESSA

The structures appear in SMILES notation.

For the compound `CC[C@H](C)[C@H](NC(=O)[C@H](C)NC(=O)[C@@H](NC(=O)[C@H](CCC(N)=O)NC(=O)[C@H]1CCCN1C(=O)[C@H](Cc1ccccc1)NC(=O)[C@@H](N[C@@H](Cc1c[nH]cn1)C(=O)NC(CCCCN)C(=O)[C@@H]1CCCN1C(=O)[C@H](CC(N)=O)NC(=O)[C@H](Cc1ccccc1)NC(=O)[C@H](CC(=O)O)NC(=O)[C@H](CCC(N)=O)NC(=O)[C@@H](NC(=O)[C@H](Cc1ccc(O)cc1)NC(=O)[C@@H](NC(=O)CNC(=O)[C@H](CC(C)C)NC(=O)[C@H](CCSC)NC(=O)[C@H](CS)NC(=O)[C@@H](NC(=O)[C@H](CO)NC(=O)[C@H](CC(C)C)NC(=O)[C@H](CC(N)=O)NC(=O)CNC(=O)[C@@H](N)CS)[C@@H](C)O)[C@@H](C)O)[C@@H](C)O)[C@@H](C)O)[C@@H](C)O)C(=O)NCC(=O)N[C@H](C(=O)NCC(=O)N[C@@H](C)C(=O)N1CCC[C@@H]1C(N)=O)C(C)C` (stereo partly specified), the Relative affinity in experiment [1] was below 0.0075. In addition, in experiment [2], the ED50 was determined as 104 nM.
For `CC[C@H](C)[C@H](NC(=O)[C@H](C)NC(=O)[C@@H](NC(=O)[C@H](CCC(N)=O)NC(=O)[C@H]1CCCN1C(=O)[C@H](Cc1ccccc1)NC(=O)[C@@H](N[C@@H](Cc1c[nH]cn1)C(=O)N1CCC[C@H]1C(=O)[C@H](CCCCN)NC(=O)[C@H](CC(N)=O)NC(=O)[C@H](Cc1ccccc1)NC(=O)[C@H](CC(=O)O)NC(=O)[C@H](CCC(N)=O)NC(=O)[C@@H](NC(=O)[C@H](Cc1ccc(O)cc1)NC(=O)[C@@H](NC(=O)CNC(=O)[C@H](CC(C)C)NC(=O)[C@H](CCSC)NC(=O)[C@H](CS)NC(=O)[C@@H](NC(=O)[C@H](CO)NC(=O)[C@H](CC(C)C)NC(=O)[C@H](CC(N)=O)NC(=O)CNC(=O)[C@@H](N)CS)[C@@H](C)O)[C@@H](C)O)[C@@H](C)O)[C@@H](C)O)[C@@H](C)O)C(=O)NCC(=O)N[C@H](C(=O)NCC(=O)N[C@@H](C)C(=O)N1CCC[C@@H]1C(N)=O)C(C)C` the same measures were below 0.0075 and 22 nM.
Take `CC(C)C[C@H](NC(=O)[C@H](CCCCN)NC(=O)CNC(=O)[C@H](CC(C)C)NC(=O)[C@@H](NC(=O)[C@H](CS)NC(=O)[C@@H](NC(=O)[C@H](CO)NC(=O)[C@H](CC(C)C)NC(=O)[C@H](CC(N)=O)NC(=O)[C@H](CO)NC(=O)[C@@H](N)CS)[C@@H](C)O)C(C)C)C(=O)N[C@@H](CO)C(=O)N[C@@H](CCC(N)=O)C(=O)N[C@@H](CCC(=O)O)C(=O)N[C@@H](CC(C)C)C(=O)N[C@H]1CC(=O)NCCC[C@@H](C(=O)N[C@@H](Cc2ccc(O)cc2)C(=O)N2CCC[C@@H]2C(=O)N[C@@H](CCCN=C(N)N)C(=O)N[C@H](C(=O)N[C@@H](CC(N)=O)C(=O)N[C@H](C(=O)NCC(=O)N[C@@H](CO)C(=O)NCC(=O)N[C@H](C(=O)N2CCC[C@@H]2C(N)=O)[C@@H](C)O)[C@@H](C)O)[C@@H](C)O)NC(=O)[C@H](CCC(N)=O)NC(=O)[C@H](CC(C)C)NC(=O)[C@H](CCCCN)NC1=O`: the Relative affinity in experiment [1] came to 120. Besides, the ED50 in experiment [2] was found to be 0.091 nM.
